An excerpt weighted towards active compounds, which were near 1.8% of everything screened.
eIF4H FP inh – inhibitors of RNA binding by human eIF4H; inhibition, % at 35 µM; actives 0.94% (n = 290,000); eIF4H fluorescence polarization binding assay; Q15056;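 further: calls also rest on retests at 20 µM and on dose response follow-up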
MLLE-PAM2 inh – blocks PAM2 peptide binding to the PABP1 MLLE domain; GST-MLLE / FITC-PAM2 fluorescence polarization; inhibition, % at 20 µM; actives 0.36% (n = 360,000); AID 588489; in the data active means inhibition above about 35%, passing the limit was not always enough;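 further: plate controls were DMSO wells with GST-MLLE for no effect and wells lacking GST-MLLE protein for full effect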
PABP FP inh – PABP-poly(A) binding inhibition | P11940 | PABP-poly(A) RNA binding, fluorescence polarization | calls only at 35 µM | actives 1% (n = 290,000) | AID 2014;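 further: calls also rest on retests at 20 µM and on dose response follow-up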
SKN-1 inh – inhibitors of C. elegans SKN-1; C. elegans VP596 Pgst-4::GFP/RFP ratio, acrylamide-induced, 24 h; inhibition, % at 21.8 µM; actives 0.49% (n = 360,000);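 active means interference check ratio from 0.5 to 1.5 plus GFP to RFP signal ratio inhibition reaching or exceeding a fixed threshold, cut at about 30% in these data, passing the limit was not always enough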
MT1-MMP act inh – blocks activation of human MT1-MMP. GFP/RFP ratio change, % at 20 µM. P50281. HT1080 RFP-PRO-GFP cells, GFP/RFP ratio fluorescence, overnight; percent of plate control window, DMSO zero. AID 651647. actives 0.061% (n = 360,000);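 active means GFP/RFP ratio change of at least 30% with cell ATP level not reduced by more than half and red fluorescence within 50% of control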
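Assay system: HT1080 cells carrying an RFP-PRO-GFP reporter | Dosing: Single dose of 20 µM compound, 1% DMSO final | Incubation: Cells overnight before dosing, compound overnight, 37 °C, 5% CO2 | Evaluation: GFP/RFP fluorescence ratio | Control set: DMSO and RFP-L50D-GFP cell wells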
Numbers without * were called inactive; i = inactive; ? = inconclusive; . = no result shown; + = active, no number. Unless noted, how the calls were made is not given here.

SMILES | eIF4H FP inh | MLLE-PAM2 inh | PABP FP inh | SKN-1 inh | MT1-MMP act inh
N#CCCN(C(=O)c1ccco1)c1ccccc1 | -14 | 6 | i | -10 | -1
C=CCn1c(O)c(N=NC(=S)Nc2cccc(C)c2)c2ccccc21 | 5 | 42* | i | 1 | -5
O=C(N=C1N=C2C=CC(Br)=CN2Cc2ccccc21)c1ccc([N+](=O)[O-])cc1[N+](=O)[O-] | -5 | 12 | i | 60* | -4
c1ccc(CCNc2cc(-c3ccc4ccccc4c3)nc3ccnn23)nc1 | . | 8 | . | 0 | 1
COc1ccc(NC(=S)NC(NC(=O)c2cccc(C)c2)C(Cl)(Cl)Cl)c([N+](=O)[O-])c1 (stereo unspecified) | -11 | 14 | i | 2 | 12
O=[N+]([O-])c1ccccc1SN(Cc1ccccc1)c1ccccn1 | 58* | 8 | + | 9 | -1
O=C(Oc1ccccc1)N1CCN(c2ccc(F)cc2)CC1 | 1 | 3 | i | 43* | 4
COc1cccc(C(=O)NCc2ccc3c(c2)cc(C)n3C)c1 | 101 | 75 | i | 50 | 31
CS(=O)(=O)C1=NN2C(=N)/C(=C\c3ccc(OC(=O)c4ccco4)cc3)C(=O)N=C2S1 | -10 | -14 | i | -5 | -4
C/C(CC(=O)Nc1cc(C)ccn1)=N\NC(=O)c1ccccc1C | 67 | -2 | + | 7 | -1
COc1ccccc1C(=O)NNC(=O)C1CC=CCC1 (stereo unspecified) | 4 | 2 | i | 23 | -1
COc1ccc2c(c1)CC/C(=C/c1ccco1)C2=O | ? | -9 | + | 60* | 3
CCCCC(=O)N(C)c1c(C)nc2ccc(C(=O)N3CCN(c4ccccc4)CC3)cn12 | . | 12 | . | 2 | -3
COc1ccccc1NC(=O)CSc1nc2[nH]ncc2c(=O)[nH]1 | . | 5 | . | -4 | -1
CCOC(=O)CC(NS(=O)(=O)c1ccc(OC)c(OC)c1)c1cccc([N+](=O)[O-])c1 (stereo unspecified) | 7 | -8 | i | 0 | -5
Cc1ccc2c(c1)c1c3n2CCN(C(=O)CN2CCN(C)CC2)C3CCC1 (stereo unspecified) | 17 | -2 | i | -10 | -6
Cc1cc(C)c(C)c(S(=O)(=O)NCCCN2CCCC2=O)c1C | 6 | 4 | i | 14 | -2
CCOC(=O)CC1(C)Oc2ccccc2N1S(=O)(=O)c1ccc(C)cc1 (stereo unspecified) | . | . | . | 1 | 4
O=C(Nc1ccc2c(c1)OCO2)c1cc(C2CCCCN2C(=O)c2ccc3c(c2)CCO3)on1 (stereo unspecified) | . | -1 | . | 16 | -1
O=C(C1CC=CCC1)N1CCCCCC1 (stereo unspecified) | . | 2 | . | -8 | 1
COc1ccc(C(=O)OCC(=O)NCc2ccco2)cc1OC | 89* | -10 | i | 3 | 4
O=C(CSc1nnc(CNc2ccc(F)cc2)n1Cc1ccco1)NC1CC1 | 2 | -31 | i | 46* | -10
CCn1c(CSc2nnc3ccccn23)nc2cc(C(=O)O)ccc21 | 129* | 31 | + | 65 | 42*
N#CCCN(C(=S)NC(=O)c1ccco1)c1ccccc1F | 1 | 47* | i | -14 | 2
O=C(O)CCCCCN1C(=O)/C(=C\c2ccc(-c3ccc(Cl)cc3)o2)SC1=S | 54* | -125 | + | -12 | -87
SMILES | eIF4H FP inh | MLLE-PAM2 inh | PABP FP inh | SKN-1 inh | MT1-MMP act inh
CSCC(C)N1CCC(Oc2cccc(C(=O)NCc3ccccn3)c2)CC1 (stereo unspecified) | 60 | 43* | i | 7 | -7
O=C(Nc1nc(-c2cc(F)ccc2F)cs1)c1ccccn1 | 16 | -3 | i | 38* | 2
Cc1ccn2c(Cc3ccccc3)c(-c3ccc(F)cc3)nc2c1 | . | -3 | . | -6 | 4
FC(F)(F)c1cccc(NC(=S)NCc2ccccn2)c1 | -6 | 21 | i | 6 | 2
COCCn1c(CCC(=O)O)nc2c1c(=O)[nH]c(=O)n2CC(C)C | -10 | 9 | i | 32* | 5
CCCCc1c(O)nc(SCC(=O)Nc2ccc(OC)cc2)n(-c2ccc(C)c(C)c2)c1=O | . | 33 | . | 6 | 4
CCN(CC)CCNC(=O)c1ccc2c(c1NCCO)C(=O)c1ccccc1C2=O | 21 | 3 | i | 42* | 10
CCN1CCc2c(sc(NC(=S)NC(=O)c3ccco3)c2C(N)=O)C1 | 85* | -46 | + | -3 | -89
CSc1ccc(C(c2c(C(=O)O)[nH]c3ccccc23)c2c(C(=O)O)[nH]c3ccccc23)cc1 | 53* | -5 | i | -9 | -2
COc1cc2c(cc1OC)CN(C(=O)COc1ccccc1C#N)CC2 | -16 | 7 | i | 15 | -1
COc1ccc(Nc2nc(N)nc(CSc3nnc(N)s3)n2)cc1 | 5 | 1 | i | -10 | 4
CCCC(=O)Nc1ccc(N2CCCCC2)cc1 | -10 | -13 | i | -8 | 1
O=C(NC1CCCCCC1)C(=S)N1CCCC1 | -9 | -8 | i | 0 | 1
O=C(O)C(O)c1ccco1 (stereo unspecified) | 104* | -7 | + | 0 | -2
N=C1/C(=C/c2ccc(Br)o2)C(=O)N=C2SC(CC(=O)N3CCCC3)=NN12 | . | -23 | . | 26 | 13
CC(OC(=O)/C=C/c1ccco1)C(=O)NC1CCCCC1 (stereo unspecified) | . | -6 | . | 4 | 6
O=C(O)C1C2C=CC3(CN(Cc4ccco4)C(=O)C13)O2 (stereo unspecified) | 84* | 6 | i | -10 | -3
Cc1oc(/N=C/c2ccc(Cl)cc2)c(C#N)c1C | 53* | -2 | + | 6 | -3
COc1ccc(N/C=C\C(=O)c2ccc(Br)cc2)cc1OC | 71* | -91 | i | -11 | -19
Cc1cccc(NC(=O)CCCN2C(=O)C(c3ccccc3)Oc3cccnc32)c1C (stereo unspecified) | 5 | -18 | i | 4 | 3
OCCN(CCO)c1ccc2ccccc2c1 | 0 | -9 | i | -11 | 4
Cc1ccccc1OCCC(=O)N(CC(C)C)c1c(N)n(Cc2ccccc2)c(=O)[nH]c1=O | . | 4 | . | -8 | 0
COc1ccc(CC(=O)NCc2ccc3c(c2)cc(C)n3C)cc1 | 22 | 35 | i | 50* | .
COc1ccc(/C=C/C(=O)NNC(=O)c2ccncc2)c(OC)c1 | . | 5 | . | -4 | 5
Cc1sc2ncnc(NCc3cccs3)c2c1C | -10 | -4 | i | 2 | 12
O=C(Nc1ccc2oc(-c3ccccc3F)nc2c1)c1ncn[nH]1 | 24 | -7 | i | 26 | 7
